The sample as a whole holds a higher share of hits than the screen did.
CHOP UPR activ – activators of apoptotic arm of unfolded protein response (CHOP); CHO-CHOP luciferase reporter, UPR activation, luminescence; percent of tunicamycin response over DMSO baseline; activation, % at 10 µM; actives 0.34% (n = 330,000);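 active means at 10 µM dose, activation of 40% or more, normalized to positive control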;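 further: 100% = tunicamycin at 10 µg/mL and 0% = DMSO alone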
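Material: CHO-CHOP cells, stable luciferase reporter of PERK-eIF2a-CHOP signalling; quantity: 500 reporter cells seeded per well; buffer or medium: F12 medium containing 10% fetal bovine serum; compound: one dose, 10 µM in 0.5% DMSO; incubation: 6 h compound treatment, 37 °C; measured by: Steady-Glo luciferase luminescence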
A1 inh – inhibitors of the anti-apoptotic protein A1, read as caspase activation | MEF A1-2A-BIM cells, Caspase-Glo 3/7 luminescence, 3 h; percent of clofoctol response, vehicle zero | caspase activation, % (no concentration beside the values) | actives 0.066% (n = 330,000) | AID 2462;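 active means over half of replicate activation scores above 10%, or exactly half above 10 with the replicate mean above 10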
UPR XBP1 act – adaptive UPR (XBP1) activation | CHO-XBP1 luciferase reporter, IRE1-XBP1 UPR activation, luminescence; percent of tunicamycin response, DMSO as zero | activation, % at 20 µM | actives 0.33% (n = 330,000);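 active means versus positive control, 20 µM dose yields 30% or more activation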;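 further: 100% = tunicamycin at 10 µg/mL and 0% = DMSO only wells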
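Assay system: CHO-XBP1 luciferase reporter cells; Schedule: 6 h treatment, 37 °C; Detection: glow luminescence from Steady-Glo reagent; Benchmarks: high control tunicamycin 10 µg/mL final, low control DMSO vehicle only.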
CHOP inhibitor – inhibitors of CHOP induction in ER stress response; CHO-K1 CHOP-promoter luciferase, tunicamycin-induced, 15-18 h; inhibition, % at 10 µM; actives 3.8% (n = 220,000);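 active means compounds that reduced the stress-induced luciferase reporter signal by more than about 70% of percent inhibition, limit read from the data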;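 further: 0% = tunicamycin plus vehicle and 100% = wells without tunicamycin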
The depositor's hits bear a star; ? = inconclusive; . = no result shown.

SMILES	CHOP UPR activ	A1 inh	UPR XBP1 act	CHOP inhibitor
Cc1cc(C)c2oc(-c3cccc(NC(=O)c4ccc(F)cc4)c3)nc2c1	-2	2	2	91*
COc1ccc(C=NNc2ccc([N+](=O)[O-])cc2S(=O)(=O)Nc2ccccc2C(=O)O)cc1OC	0	1	-2	.
O=c1c(-c2ccc(O)cc2)coc2cc(O)cc(O)c12	1	0	3	-14
Cc1cc(=O)[nH]c(Nc2ccc(C(=O)OC(C)C)cc2)n1	1	-1	2	70*
O=C(NCCc1ccc(Cl)cc1)c1ccc2nccnc2c1	5	-1	-2	.
Cc1cccc(C(C)C)c1NC(=O)COC(=O)c1cccc(S(=O)(=O)N2CCc3ccccc3C2)c1	0	0	-1	85*
Cc1ccc(N2CCN(c3ccc(C)cc3)C2c2ccncc2)cc1	-1	0	-3	77*
Cc1ccccc1NCC(=O)c1ccc(Br)cc1	2	0	-2	70*
COc1ccc(NC(=O)Cn2c(-c3ccccc3)cn(-c3ccc(C)cc3)c2=O)cc1	1	0	0	72*
CN(c1ccccc1)c1nc(N)c([N+](=O)[O-])c(NC2CCCCC2)n1	1	1	10	.
Cc1nc(SCC(=O)Nc2ccccc2C(F)(F)F)c(C#N)c(C)c1CC(=O)c1ccc(Br)cc1	-1	0	33*	88*
CCOc1ccc(Nc2ncnc3c2cnn3-c2ccccc2)cc1	7	0	3	101*
CN1CCN(c2oc(COc3ccc(-c4ccccc4)cc3)nc2C#N)CC1	0	0	0	87*
CCc1nnc(NC(=O)c2ccc(S(=O)(=O)N3CCCC3)cc2)s1	0	0	3	.
CCSc1nnc(NC(=O)C2CCN(S(=O)(=O)c3ccccc3C(F)(F)F)CC2)s1	6	-1	-2	50
Cc1ccc2nc(NC(=O)c3cccc(-c4cc5ccccc5oc4=O)c3)sc2c1	1	0	122*	53
O=C1N/C(=N/N=C/c2ccccc2O)SC1Cc1ccc(F)cc1 (configuration not stated)	0	1	0	90*
CCOc1ccc2cc(C#N)c(SCC(=O)N3CCC(C)CC3)nc2c1	1	0	3	-97
CCOCCOC(=O)c1[nH]c2c(c1C)C(=O)CC(c1cccs1)C2 (configuration not stated)	-1	5.9*	10	-50
COc1cc(/C=C(/C#N)C(=O)Nc2ccccc2)c(Br)cc1OCc1ccc(C(=O)O)cc1	-1	0	-1	80*
Cc1cccc2cc(CN(Cc3ccc(F)cc3)C(=O)N(C)C)c3nnnn3c12	-1	0	-3	90*
CCCCN(CC)CCCNC(=O)c1ccc(CS(=O)(=O)c2c(Cl)cccc2Cl)o1	1	?	-7	.
CCN(CC)CC(=O)Nc1sc(C)cc1C(=O)c1ccccc1	-1	0	-2	.
CCCCn1c2nc3ccccc3nc2c2c(=O)n(CCC(C)C)cnc21	5	1	3	45
Nc1nonc1-c1nc2ccccc2n1Cc1ccc(Cl)cc1	0	0	4	6
SMILES	CHOP UPR activ	A1 inh	UPR XBP1 act	CHOP inhibitor
CCOC(=O)C(C)On1c(-c2ccc(Cl)cc2)nc2ccc([N+](=O)[O-])cc21 (configuration not stated)	3	-1	4	72*
Cc1c(Br)c(C(=O)N2CCc3ccccc32)nn1C	5	-6	0	-31
O=C(CCC1CCCC1)N1CCN(C(=O)COc2ccccc2)CC1	0	0	-3	75*
COC(=O)c1ccc2c(=O)n(Cc3ccco3)c(SCC(=O)Nc3ccc(C)c(Cl)c3)nc2c1	40	17*	38*	30
CCCn1c(C)cs/c1=N\C(=S)Nc1ccccc1	0	0	0	21
COc1cccc(NC(=O)c2nnn(Cc3ccc(Br)cc3F)c2N)c1	3	0	-1	73*
N#CC(C(=O)NCc1ccccc1)c1nc2ccccc2nc1N1CCCC1 (configuration not stated)	-2	0	4	58
CCn1nnc(NC(=O)c2cccc(-c3cc4ccccc4oc3=O)c2)n1	3	-7	1	28
CCOc1ccc(C(=O)Nc2ccccc2-c2ccccc2)cc1Cl	-3	-1	-2	81*
O=S(=O)(c1ccccc1F)N1CCN(CCOc2ccccc2)CC1	1	-1	-2	.
Nc1ccc2oc(-c3cccc4ccccc34)nc2c1	-6	0	-8	81*
Cc1c(NC2=CC(=O)CC(C)(C)C2)ccc([N+](=O)[O-])c1C	-1	0	-1	85*

Screening data deposited in PubChem by several laboratories.
